Assay results pooled from the literature.
Protocols differ between the studies behind these lines.
Medium: Caco-2

| SMILES | concentration | time | pH | Papp A→B |
| --- | --- | --- | --- | --- |
| Oc1cc(O)c2c(c1)O[C@H](c1ccc(O)c(O)c1)[C@@H](O)C2 | 100 µg/mL | 2 h |  | 11.7 ×10⁻⁶ cm/s |
| Cc1c[nH]c2ncnc(N3C=C(C(=O)N4CCC[C@@H](N)C4)SCC3)c12 | 10 µM |  | pH 6.5 | < 0.3 ×10⁻⁶ cm/s |
| N#Cc1ccc(C[C@H](Nc2ncc(-c3ccc(F)cc3)o2)C(=O)N2CCc3ccccc32)cc1 | 100 µM | 2 h |  | 10.6 ×10⁻⁶ cm/s |
| CC(C)NCC(O)COc1cccc2ccccc12 (stereo not drawn) | 10 µM | 2 h |  | 29.7 ×10⁻⁶ cm/s |
| COc1ccc(-c2cc(=O)c3c(O)cc(O[C@@H]4O[C@H](CO[C@@H]5O[C@@H](C)[C@H](O)[C@@H](O)[C@H]5O)[C@@H](O)[C@H](O)[C@H]4O)cc3o2)cc1O | 100 µg/mL | 2 h |  | 45.2 ×10⁻⁶ cm/s |
| C[C@@H]1O[C@@H](OC[C@H]2O[C@@H](Oc3c(-c4ccc(O)c(O)c4)oc4cc(O)cc(O)c4c3=O)[C@H](O)[C@@H](O)[C@@H]2O)[C@H](O)[C@H](O)[C@H]1O | 100 µg/mL |  |  | 0.304 ×10⁻⁶ cm/s |
| COCC(=O)OCc1cc2[nH]c(=S)n(Cc3cccnc3)c(=O)c2cc1Cl | 10 µM | 90 min | pH 7.4 | 0.2 ×10⁻⁶ cm/s |
| CCN1CCCC1CNC(=O)c1cc(S(N)(=O)=O)ccc1OC (stereo not drawn) | 5 µM | 2 h |  | 0.16 ×10⁻⁶ cm/s |
| CC[C@]1(O)C[C@@H]2CN(CCc3c([nH]c4ccccc34)[C@@](C(=O)OC)(c3cc4c(cc3OC)N(C)[C@H]3[C@@](O)(C(=O)OC)[C@H](OC(C)=O)[C@]5(CC)C=CCN6CC[C@]43[C@@H]65)C2)C1 | 10 µM | 2 h |  | 1.69 ×10⁻⁶ cm/s |
| CCOC(=O)[C@H](CCc1ccccc1)N[C@@H](C)C(=O)N1CCC[C@H]1C(=O)O | 5 µM | 2 h |  | 0.13 ×10⁻⁶ cm/s |
| COc1cc(C2Oc3cc([C@H]4Oc5cc(O)cc(O)c5C(=O)[C@@H]4O)ccc3OC2CO)ccc1O (stereo partly drawn) | 100 µg/mL | 2 h |  | 19 ×10⁻⁶ cm/s |
| CCOCC(=O)N1CCC[C@H](C(=O)NCc2nc(-c3ccc(C)nc3)cs2)C1 |  |  | pH 7.4 | 15 ×10⁻⁶ cm/s |
| O=c1c2cc(Cl)ccc2[nH]c(=S)n1Cc1cccnc1 | 10 µM | 90 min | pH 7.4 | 17.7 ×10⁻⁶ cm/s |
| N#C[C@@]1(c2ccc3c(N)ncnn23)O[C@H](CO)[C@@H](O)[C@H]1O | 10 µM | 2 h |  | 3.8 ×10⁻⁶ cm/s |
| CC(C)C(=O)OCc1cc2[nH]c(=S)n(Cc3cccnc3)c(=O)c2cc1Cl | 10 µM | 90 min | pH 7.4 | 1.4 ×10⁻⁶ cm/s |
| Cc1ncc(Cl)cc1NCc1ccc(C(=O)N[C@@H](CC2CCCC2)C(=O)NC2CC2)s1 | 5 µM | 2 h | pH 7.4 | 0.22 ×10⁻⁶ cm/s |
| CCCCCCOC(=O)NC(=N)c1ccc(NCc2nc3cc(C(=O)N(CCC(=O)OCC)c4ccccn4)ccc3n2C)cc1 | 5 µM | 2 h |  | 0.0021 ×10⁻⁶ cm/s |
| COc1ccc(-c2coc3cc(O)ccc3c2=O)cc1 | 100 µg/mL | 2 h |  | 4.66 ×10⁻⁶ cm/s |

| SMILES | concentration | time | pH | Papp A→B |
| --- | --- | --- | --- | --- |
| CN(C)CC(=O)OCc1cc2[nH]c(=S)n(Cc3cccnc3)c(=O)c2cc1Cl | 10 µM | 90 min | pH 7.4 | 42.5 ×10⁻⁶ cm/s |
| O=c1cc(-c2ccccc2)oc2cc(O)c(O)c(O)c12 | 100 µg/mL | 2 h |  | 9.23 ×10⁻⁶ cm/s |
| CN/C(=N/CCSCc1nc[nH]c1C)NC#N | 5 µM | 2 h |  | 0.55 ×10⁻⁶ cm/s |
| CC(C)(N)COCC(=O)N1CCC[C@H](C(=O)NCc2nc(-c3ccc(C(F)(F)F)cc3)cs2)C1 |  |  | pH 7.4 | 0.18 ×10⁻⁶ cm/s |
| C[C@H]1[C@H](NC(=O)/C(=N\OC(C)(C)C(=O)O)c2csc(N)n2)C(=O)N1S(=O)(=O)O | 5 µM | 2 h |  | 0.09 ×10⁻⁶ cm/s |
| N#Cc1ccc(C[C@H](Nc2nnc(-c3ccc(F)cc3)o2)C(=O)N2CCc3ccccc32)cc1 | 100 µM | 2 h |  | 62.9 ×10⁻⁶ cm/s |
| O=C(NCc1nc(-c2ccc(C(F)(F)F)cc2)cs1)[C@H]1CCCN(C(=O)COCCN2CCCC2)C1 |  |  | pH 7.4 | 1.8 ×10⁻⁶ cm/s |
| O=c1cc(-c2ccc(O)cc2)oc2c([C@@H]3O[C@H](CO)[C@@H](O)[C@H](O)[C@H]3O)c(O)cc(O)c12 | 50 µg/mL |  |  | 0.254 ×10⁻⁶ cm/s |
| O=C(NCc1nc(-c2ccc(C(F)(F)F)cc2)cs1)[C@H]1CCCN(C(=O)COCCN2CCCCC2)C1 |  |  | pH 7.4 | 3.9 ×10⁻⁶ cm/s |
| O=c1c(O[C@@H]2O[C@H](CO)[C@H](O)[C@H](O)[C@H]2O)c(-c2ccc(O)c(O)c2)oc2cc(O)cc(O)c12 | 50 µg/mL |  |  | 0.256 ×10⁻⁶ cm/s |
| O=c1c2cc(Cl)c(CO)cc2[nH]c(=S)n1Cc1cccnc1 | 10 µM | 90 min | pH 7.4 | 12.3 ×10⁻⁶ cm/s |
| O=c1cc(-c2ccc(O)c(O)c2)oc2cc(O)cc(O)c12 | 100 µg/mL | 2 h |  | 7.1 ×10⁻⁶ cm/s |
| COCC(=O)N1CCC[C@H](C(=O)NCc2nc(-c3ccc(C#N)cc3)cs2)C1 |  |  | pH 7.4 | 24 ×10⁻⁶ cm/s |
| N#Cc1ccc(C[C@H](NC(=O)c2cc3cc(F)ccc3[nH]2)C(=O)N2CCc3ccccc32)cc1 | 100 µM | 2 h |  | 1.2 ×10⁻⁶ cm/s |
| O=c1c(-c2ccc(O)cc2)coc2c([C@@H]3O[C@H](CO)[C@@H](O)[C@H](O)[C@H]3O)c(O)ccc12 | 100 µg/mL | 2 h |  | 45.7 ×10⁻⁶ cm/s |
| NCCOCC(=O)N1CCC[C@H](C(=O)NCc2nc(-c3ccc(C(F)(F)F)cc3)cs2)C1 |  |  | pH 7.4 | 0.1 ×10⁻⁶ cm/s |
| CN(C)CCc1c[nH]c2ccc(C[C@H]3COC(=O)N3)cc12 | 5 µM | 2 h |  | 0.56 ×10⁻⁶ cm/s |
| COc1ccc(-c2coc3cc(O)cc(O)c3c2=O)cc1 | 100 µg/mL | 2 h |  | 20.4 ×10⁻⁶ cm/s |
